Consider seven compounds from ChEMBL document CHEMBL1127424, “7-azetidinylquinolones as antibacterial agents. 2. Synthesis and biological activity of 7-(2,3-disubstituted-1-azetidinyl)-4-oxoquinoline- and -1,8-naphthyridine-3-carboxylic acids. Properties and structure-activity relationships of quinolones with an azetidine moiety” (J Med Chem, 1994).

The test system of one series is Proteus vulgaris. The experiment in a line: In vitro minimum inhibitory concentration for Proteus vulgaris ATCC 8427. The series is classed as functional. The procedure, abridged:
(§1)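 Serial 2-fold agar dilution in Mueller Hinton medium, run alongside a reference quinolone. Inoculum adjusted to 10⁸ cfu/mL; compound range 0.007–16 μg/mL.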

For series [1], the system named is Mus musculus. In words: Evaluation of efficacy on systemic infections Escherichia coli HM-42, after oral administration in mice. In kind it is functional. The procedure, abridged:
(§2)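 Single oral dose given immediately after infection, one of four doses per group, chosen from in vitro activity. Survival scored after one week. ED50 (total mg/kg protecting 50%) interpolated from survival rates.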

The next series has as its system Enterococcus faecalis. In words: In vitro minimum inhibitory concentration for Streptococcus faecalis ATCC 10541. The series is classed as functional. The procedure, abridged:
as §1

In the next series the test system is Enterobacter cloacae. The experiment in a line: In vitro minimum inhibitory concentration for Enterobacter cloacae ATCC 23355. The series is classed as functional.
Another series relates to Klebsiella pneumoniae. In words: In vitro minimum inhibitory concentration to inhibit Klebsiella pneumoniae ATCC 10031. In kind it is functional. The procedure, abridged:
as §1

The subject of another series is Bacillus cereus. The experiment in a line: In vitro minimum inhibitory concentration for Bacillus cereus ATCC 11778. In kind it is functional. A digest of the protocol: as §1
The test system of series [2] is Mus musculus. The experiment in a line: Evaluation of efficacy on systemic infections Pseudomonas aeruginosa HS-116, after oral administration in mice. The series is classed as functional. A digest of the protocol:
as §2

A further series relates to Staphylococcus aureus. The experiment in a line: In vitro minimum inhibitory concentration for Staphylococcus aureus ATCC 25178. In kind it is functional. A digest of the protocol: as §1
The next series concerns Bacillus subtilis. In words: In vitro minimum inhibitory concentration for Bacillus subtilis ATCC 6633. The series is classed as functional. A digest of the protocol: as §1
The subject of a further series is Morganella morganii. In words: In vitro minimum inhibitory concentration for Morganella morganii ATCC 8019. The series is classed as functional. The procedure, abridged: as §1
A further series concerns Pseudomonas aeruginosa. The experiment in a line: In vitro minimum inhibitory concentration for Pseudomonas aeruginosa ATCC 10145. In kind it is functional. The procedure, abridged:
as §1

A short description of series [3]: AUC (0-4 hr) ug/ml/h. In kind it is ADME, cell-free. Also noted: time < 4 hr; concentration or dose not given beside the values. The note with it: plasma. A digest of the protocol:
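Mice dosed once orally at 50 mg/kg; blood taken from groups of six mice at 0.5, 1, 2 and 4 h. Serum drug assayed by disk agar diffusion bioassay (Bacillus subtilis ATCC 6633 on Seed Agar, 37 °C, 18 h), giving total activity.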

The test system of another series is Escherichia coli. The experiment in a line: In vitro minimum inhibitory concentration for Escherichia coli ATCC 10799. In kind it is functional. A digest of the protocol:
as §1

A short description of series [4]: HPLC capacity factor (k'). The series is classed as ADME. A digest of the protocol: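 Ion-pair reversed-phase HPLC on ODS-2 (10 μm) at 45 °C. Mobile phase: 10 mM sodium heptanesulfonate plus 50 mM KH2PO4 (pH 3.5)–methanol 45:55, 1 mL/min. Samples at 100 μg/mL in DMF, injected in duplicate, UV 280 nm. k' = (tR − t0)/t0.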
For series [5], the system named is Staphylococcus epidermidis. The experiment in a line: In vitro minimum inhibitory concentration for Staphylococcus epidermidis ATCC 155-1. In kind it is functional. The procedure, abridged: as §1
Series [6] has as its system Mus musculus. The experiment in a line: Evaluation of efficacy on systemic infections Staphylococcus aureus HS-93, after oral administration in mice. In kind it is functional. The procedure, abridged:
as §2

A short description of series [7]: Solubility (buffer pH 7.4). The series is classed as physicochemical. The settings on record: read-out: S. A digest of the protocol:
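Excess solid shaken in 0.05 M phosphate buffer pH 7.4 for 24 h at 25 °C. Suspension filtered through 0.22 μm, discarding the first portion. Filtrate diluted in 0.1 N HCl or 0.1 N NaOH and read by UV at the compound's absorbance maximum.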

Each structure is given as a SMILES string. Converted amounts (≈) assume the structure as drawn.

As to `CCNC[C@H]1CN(c2c(F)cc3c(=O)c(C(=O)O)cn(C4CC4)c3c2F)[C@@H]1C`, the MIC against Proteus vulgaris worked out at 0.5 µg/mL (≈ 1.28 µM); in the series with Enterococcus faecalis it was 2 µg/mL (≈ 5.11 µM); against Enterobacter cloacae, 1 µg/mL (≈ 2.55 µM); in the series on Klebsiella pneumoniae, 0.06 µg/mL (≈ 0.153 µM); against Bacillus cereus it was 0.25 µg/mL (≈ 0.639 µM); against Staphylococcus aureus, 0.25 µg/mL (≈ 0.639 µM). Moreover, the MIC against Bacillus subtilis was 0.12 µg/mL (≈ 0.307 µM); in the series on Morganella morganii, 0.5 µg/mL (≈ 1.28 µM); in the series with Pseudomonas aeruginosa, 4 µg/mL (≈ 10.2 µM); against Escherichia coli, 0.25 µg/mL (≈ 0.639 µM); in series [5], 0.25 µg/mL (≈ 0.639 µM). Moreover, the ED50 with Mus musculus [1] stood at 4.7 mg/kg; in the series on Mus musculus [2], 61 mg/kg; in the series on Mus musculus [6], 37.5 mg/kg. This compound displayed an area under the curve (AUC) in series [3] of 11.8 µg·h/mL. In addition, the “Log k'” value in [4] turned out to be 0.025.
On to `C[C@H]1N(c2c(F)cc3c(=O)c(C(=O)O)cn(C4CC4)c3c2F)C[C@]1(C)N`, for which the MIC against Proteus vulgaris is 0.5 µg/mL (≈ 1.38 µM); against Enterococcus faecalis, 1 µg/mL (≈ 2.75 µM); against Enterobacter cloacae, 0.06 µg/mL (≈ 0.165 µM); in the series with Klebsiella pneumoniae it was 0.03 µg/mL (≈ 0.0826 µM); against Bacillus cereus it was 0.25 µg/mL (≈ 0.688 µM); against Staphylococcus aureus, 0.25 µg/mL (≈ 0.688 µM). For the same compound, the MIC with Bacillus subtilis turned out to be 0.06 µg/mL (≈ 0.165 µM); in the series on Morganella morganii it was 0.12 µg/mL (≈ 0.33 µM); against Pseudomonas aeruginosa, 2 µg/mL (≈ 5.5 µM); against Escherichia coli it was 0.12 µg/mL (≈ 0.33 µM); in [5], 0.12 µg/mL (≈ 0.33 µM). The solubility in series [7] amounted to 3.3 µg/mL (≈ 9.08 µM). This compound also came in with an AUC in series [3] of 20.6 µg·h/mL. The “Log k'” value in series [4] is recorded as 0.1312.
For `C[C@@H]1[C@@H](CN)CN1c1c(F)cc2c(=O)c(C(=O)O)cn(C3CC3)c2c1F`, the minimal inhibitory concentration (MIC) is 0.25 µg/mL (≈ 0.688 µM) against Proteus vulgaris; 0.25 µg/mL (≈ 0.688 µM) in the series with Enterococcus faecalis; 0.06 µg/mL (≈ 0.165 µM) against Enterobacter cloacae; 0.12 µg/mL (≈ 0.33 µM) in the series on Klebsiella pneumoniae; 0.25 µg/mL (≈ 0.688 µM) against Bacillus cereus; 0.12 µg/mL (≈ 0.33 µM) against Staphylococcus aureus. For the same compound, the MIC in the series on Bacillus subtilis came to 0.06 µg/mL (≈ 0.165 µM); with Morganella morganii, 0.25 µg/mL (≈ 0.688 µM); against Pseudomonas aeruginosa, 0.5 µg/mL (≈ 1.38 µM); against Escherichia coli it was 0.06 µg/mL (≈ 0.165 µM); in [5], 0.12 µg/mL (≈ 0.33 µM). Moreover, the figures for the ED50 in the series with Mus musculus [1], with Mus musculus [2] and in the series on Mus musculus [6] were 31 mg/kg, 70 mg/kg and 20 mg/kg, respectively. In series [3], the AUC turned out to be 2.3 µg·h/mL. In [4], the “Log k'” value was -0.0397.
On to `CC[C@H]1[C@@H](N)CN1c1c(F)cc2c(=O)c(C(=O)O)cn(C3CC3)c2c1F`, for which the MIC is 0.25 µg/mL (≈ 0.688 µM) with Proteus vulgaris; 2 µg/mL (≈ 5.5 µM) against Enterococcus faecalis; 0.12 µg/mL (≈ 0.33 µM) with Enterobacter cloacae; 0.015 µg/mL (≈ 0.0413 µM) in the series on Klebsiella pneumoniae; 0.12 µg/mL (≈ 0.33 µM) with Bacillus cereus; 0.12 µg/mL (≈ 0.33 µM) against Staphylococcus aureus. Moreover, the MIC against Bacillus subtilis was determined as 0.015 µg/mL (≈ 0.0413 µM); with Morganella morganii, 0.12 µg/mL (≈ 0.33 µM); against Pseudomonas aeruginosa, 2 µg/mL (≈ 5.5 µM); in the series with Escherichia coli, 0.12 µg/mL (≈ 0.33 µM); in series [5], 0.12 µg/mL (≈ 0.33 µM). Moreover, the solubility in series [7] is 55.9 µg/mL (≈ 154 µM). In series [3], this compound registered an AUC of 14.7 µg·h/mL. Moreover, the “Log k'” value in series [4] was determined as 0.1399.
Turning to `CCNC[C@H]1CN(c2cc3c(cc2F)c(=O)c(C(=O)O)cn3C2CC2)[C@@H]1C`, the MIC was found to be 1 µg/mL (≈ 2.68 µM) with Proteus vulgaris; 4 µg/mL (≈ 10.7 µM) with Enterococcus faecalis; 0.12 µg/mL (≈ 0.321 µM) against Enterobacter cloacae; 0.06 µg/mL (≈ 0.161 µM) in the series on Klebsiella pneumoniae; 1 µg/mL (≈ 2.68 µM) with Bacillus cereus; 0.5 µg/mL (≈ 1.34 µM) against Staphylococcus aureus. Moreover, the MIC in the series with Bacillus subtilis came out at 0.06 µg/mL (≈ 0.161 µM); against Morganella morganii, 0.5 µg/mL (≈ 1.34 µM); in the series on Pseudomonas aeruginosa it was 4 µg/mL (≈ 10.7 µM); against Escherichia coli, 0.12 µg/mL (≈ 0.321 µM); in [5] it was 0.5 µg/mL (≈ 1.34 µM). Further, the 50% effective dose (ED50) in the series on Mus musculus [1] was 28.4 mg/kg; with Mus musculus [2] it was 265 mg/kg; in the series on Mus musculus [6], 60.5 mg/kg. The area under the curve (AUC) in series [3] amounted to 3.2 µg·h/mL. Moreover, the “Log k'” value in series [4] is -0.0042.
Regarding `CC[C@H]1[C@@H](N)CN1c1cc2c(cc1F)c(=O)c(C(=O)O)cn2C1CC1`, the MIC came out at 0.25 µg/mL (≈ 0.724 µM) in the series with Proteus vulgaris; 4 µg/mL (≈ 11.6 µM) in the series on Enterococcus faecalis; 0.12 µg/mL (≈ 0.347 µM) against Enterobacter cloacae; 0.015 µg/mL (≈ 0.0434 µM) in the series on Klebsiella pneumoniae; 0.25 µg/mL (≈ 0.724 µM) with Bacillus cereus; 0.25 µg/mL (≈ 0.724 µM) against Staphylococcus aureus. The MIC in the series with Bacillus subtilis amounted to 0.015 µg/mL (≈ 0.0434 µM); with Morganella morganii it was 0.25 µg/mL (≈ 0.724 µM); in the series on Pseudomonas aeruginosa, 2 µg/mL (≈ 5.79 µM); against Escherichia coli, 0.12 µg/mL (≈ 0.347 µM); in series [5] it was 0.25 µg/mL (≈ 0.724 µM). Further, in series [7], the solubility is 42.2 µg/mL (≈ 122 µM). Also, in series [3], the AUC stood at 3.6 µg·h/mL. Further, in [4], the “Log k'” value is 0.1708.
With `C[C@H]1[C@H](N)CN1c1nc2c(cc1F)c(=O)c(C(=O)O)cn2-c1ccc(F)cc1`, the MIC against Proteus vulgaris came out at 2 µg/mL (≈ 5.18 µM); against Enterococcus faecalis, 4 µg/mL (≈ 10.4 µM); against Enterobacter cloacae, 0.12 µg/mL (≈ 0.311 µM); in the series on Klebsiella pneumoniae it was 0.06 µg/mL (≈ 0.155 µM); against Bacillus cereus, 0.25 µg/mL (≈ 0.647 µM); against Staphylococcus aureus, 0.25 µg/mL (≈ 0.647 µM). Moreover, the MIC came out at 0.06 µg/mL (≈ 0.155 µM) in the series on Bacillus subtilis; 0.25 µg/mL (≈ 0.647 µM) in the series with Morganella morganii; 2 µg/mL (≈ 5.18 µM) against Pseudomonas aeruginosa; 0.12 µg/mL (≈ 0.311 µM) against Escherichia coli; 0.25 µg/mL (≈ 0.647 µM) in series [5]. Moreover, the ED50 in the series with Mus musculus [1] is 3.1 mg/kg; in the series on Mus musculus [2], above 400 mg/kg; in the series on Mus musculus [6], 11.9 mg/kg. Also, the “Log k'” value in [4] is listed as 0.0681.

One may read the MIC as the lowest concentration found to suppress growth. Broadly, the ED50 is the dose at which the effect has come halfway, by size or by number of responders. By AUC is commonly meant concentration integrated over time.
